We go through 1 compound from article PMC9883262 (Molecular Metabolism, 2023).

The test system of this assay is MMP-9 secreted by MCF-7 cells. The experiment in a line: Gelatin zymography MMP-9 secretion, MCF-7. In kind it is cell-based. Conditions: 80 nM PMA, serum-free medium, MCF-7, vs basal (MMP-9 not detectable). A digest of the protocol:
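Cells attached overnight, then treated 24 or 48 h with test compound or DMSO vehicle in serum-free medium. Conditioned medium was acetone-precipitated (4 volumes, −20 °C, 2 h), and pellets were taken up in non-reducing SDS buffer. Samples were run on a 7.5% gel with 1 mg/mL gelatin, washed in Triton X-100/CaCl2/ZnCl2, incubated overnight at 37 °C, and Coomassie-stained. Mean ± SD of three independent experiments.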

As for `CCCCCCCCCCCCCC(=O)O[C@@H]1[C@@H](C)[C@@]2(O)[C@@H](C=C(CO)C[C@]3(O)C(=O)C(C)=C[C@@H]23)[C@@H]2C(C)(C)[C@]12OC(C)=O` [PMA, phorbol 12-myristate 13-acetate], the “secreted MMP-9 level, PMA stimulation” value was “drastically increased”.
